Experimental data published in ChEMBL document CHEMBL2040765, “Synthesis and anticancer activity of a series of norcantharidin analogues” (2012).

Columns and labels:
Format in all cases: functional
MCF7 [1] = assay: Growth inhibition of human MCF7 cells at 100 uM after 72 hrs y MTT assay; details: for inhibition of growth at 100 µM: Homo sapiens, MCF7, 72 h, read-out: GI
How it was run: (§1)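 Log-phase cells in supplemented DMEM (10% FBS, 4 mM glutamine, antibiotics; 37 °C, 5% CO2) were plated in duplicate at 2500–4000 cells/well. Compound was added 24 h later at a fixed 100 µM, from 40 mM DMSO stocks. After 72 h, MTT absorbance was read at 540 nm and expressed as percent growth inhibition; 100% means total inhibition.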

DU-145 [2] = assay: Growth inhibition of human DU145 cells at 100 uM after 72 hrs y MTT assay; details: for inhibition of growth at 100 µM: Homo sapiens, DU-145, 72 h, read-out: GI; how it was run: as §1
A-431 [3] = assay: Growth inhibition of human A431 cells at 100 uM after 72 hrs y MTT assay; details: for inhibition of growth at 100 µM: Homo sapiens, A-431, 72 h, read-out: GI; how it was run: as §1
A2780 [4] = assay: Growth inhibition of human A2780 cells at 100 uM after 72 hrs y MTT assay; details: for inhibition of growth at 100 µM: Homo sapiens, A2780, 72 h, read-out: GI; how it was run: as §1
SW480 [5] = assay: Growth inhibition of human SW480 cells at 100 uM after 72 hrs y MTT assay; details: for inhibition of growth at 100 µM: Homo sapiens, SW480, 72 h, read-out: GI; how it was run: as §1
NCI-H460 [6] = assay: Growth inhibition of human H460 cells at 100 uM after 72 hrs y MTT assay; details: for inhibition of growth at 100 µM: Homo sapiens, NCI-H460, 72 h, read-out: GI; how it was run: as §1
HT-29 [7] = assay: Growth inhibition of human HT-29 cells at 100 uM after 72 hrs y MTT assay; details: for inhibition of growth at 100 µM: Homo sapiens, HT-29, 72 h, read-out: GI; how it was run: as §1
[8] = Growth inhibition of human SJ-G2 cells at 100 uM after 72 hrs y MTT assay; details: for inhibition of growth at 100 µM: Homo sapiens, SJ-G2, 72 h, read-out: GI; how it was run: as §1
[9] = Growth inhibition of human BE(2)-C cells at 100 uM after 72 hrs y MTT assay; details: for inhibition of growth at 100 µM: Homo sapiens, BE(2)-C, 72 h, read-out: GI; how it was run: as §1
[10] = Growth inhibition of human SJ-G2 cells after 72 hrs y MTT assay; details: SJ-G2, 72 h
How it was run: (§2)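 Cells kept in DMEM with 10% FBS, 10 mM sodium bicarbonate, penicillin, streptomycin and 4 mM glutamine at 37 °C under 5% CO2. Log-phase cells were plated in duplicate at 2500–4000 cells/well. After 24 h, compound in medium was added; analogue stocks were 40 mM in DMSO. Growth was read after 72 h by MTT absorbance at 540 nm in dose-response testing.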

NCI-H460 [11] = assay: Growth inhibition of human H460 cells after 72 hrs y MTT assay; details: NCI-H460, 72 h; how it was run: as §2
A2780 [12] = assay: Growth inhibition of human A2780 cells after 72 hrs y MTT assay; details: A2780, 72 h; how it was run: as §2
A-431 [13] = assay: Growth inhibition of human A431 cells after 72 hrs y MTT assay; details: A-431, 72 h; how it was run: as §2
[14] = Growth inhibition of human BE(2)-C cells after 72 hrs y MTT assay; how it was run: as §2
DU-145 [15] = assay: Growth inhibition of human DU145 cells after 72 hrs y MTT assay; details: DU-145, 72 h; how it was run: as §2
SW480 [16] = assay: Growth inhibition of human SW480 cells after 72 hrs y MTT assay; details: SW480, 72 h; how it was run: as §2
HT-29 [17] = assay: Growth inhibition of human HT-29 cells after 72 hrs y MTT assay; details: HT-29, 72 h; how it was run: as §2
MCF7 [18] = assay: Growth inhibition of human MCF7 cells after 72 hrs y MTT assay; details: MCF7, 72 h; how it was run: as §2

GI50 (NCI-H460 [11]) [µM] | GI50 (A2780 [12]) [µM] | GI50 (A-431 [13]) [µM] | GI50 (DU-145 [15]) [µM] | GI50 (SW480 [16]) [µM] | GI50 (HT-29 [17]) [µM] | GI50 (MCF7 [18]) [µM] | SMILES | inhibition of growth at 100 µM (MCF7 [1]) [%] | growth inhibition (GI) (A-431 [3]) [%] | inhibition of growth at 100 µM (SW480 [5]) [%] | growth inhibition (GI) (NCI-H460 [6]) [%] | inhibition of growth at 100 µM (HT-29 [7]) [%] | inhibition of growth at 100 µM [8] [%] | inhibition of growth at 100 µM [9] [%] | inhibition of growth at 100 µM (DU-145 [2]) [%] | GI50 [10] [µM] | GI50 [14] [µM] | further results
– | – | – | – | – | – | – | O=C1O[C@H](OCC2CO2)[C@@H]2[C@H]1[C@H]1CC[C@@H]2O1 (stereo in doubt; 20) | 43 | 18 | 16 | 7 | 52 | 59 | 42 | – | – | – | growth inhibition (GI) (DU-145 [2]): 21%; growth inhibition (GI) (A2780 [4]): 83%
– | – | – | – | – | – | – | CC1OC1CO[C@@H]1OC(=O)[C@H]2[C@@H]1[C@@H]1CC[C@H]2O1 (stereo not given in full) | 27 | – | 17 | – | 70 | 80 | 23 | 17 | – | – | inhibition of growth at 100 µM (A-431 [3]): 18%; inhibition of growth at 100 µM (A2780 [4]): 26%; inhibition of growth at 100 µM (NCI-H460 [6]): 9%
– | – | – | – | – | – | – | O=C1O[C@H](OCC2CO2)[C@@H]2[C@H]1[C@H]1CC[C@@H]2O1 (stereo in doubt; 19) | – | – | – | – | – | – | – | 33 | – | – | growth inhibition (GI) (MCF7 [1]): 37%; inhibition of growth at 100 µM (A-431 [3]): 35%; growth inhibition (GI) (A2780 [4]): 46%; growth inhibition (GI) (SW480 [5]): 32%; inhibition of growth at 100 µM (NCI-H460 [6]): 11%; growth inhibition (GI) (HT-29 [7]): 69%; growth inhibition (GI) [8]: 75%
– | – | – | – | – | – | – | O=C1O[C@@H](OCC2CO2)[C@@H]2[C@H]1[C@H]1CC[C@@H]2O1 (stereo in doubt; 22) | 40 | 28 | 28 | 14 | 74 | 76 | 38 | – | – | – | growth inhibition (GI) (DU-145 [2]): 30%
– | – | – | – | – | – | – | O=C1O[C@@H](OCC2CO2)[C@@H]2[C@H]1[C@H]1CC[C@@H]2O1 (stereo in doubt; 21) | – | – | – | – | – | – | – | 25 | – | – | growth inhibition (GI) (MCF7 [1]): 33%; inhibition of growth at 100 µM (A-431 [3]): 22%; inhibition of growth at 100 µM (A2780 [4]): 42%; growth inhibition (GI) (SW480 [5]): 23%; inhibition of growth at 100 µM (NCI-H460 [6]): 7%; growth inhibition (GI) (HT-29 [7]): 68%; growth inhibition (GI) [8]: 73%; growth inhibition (GI) [9]: 35%
– | – | – | – | – | – | – | CC1OC1CO[C@H]1OC(=O)[C@H]2[C@@H]1[C@@H]1CC[C@H]2O1 (stereo in doubt; 23) | – | 35 | – | 24 | – | – | – | 37 | – | – | growth inhibition (GI) (MCF7 [1]): 61%; inhibition of growth at 100 µM (A2780 [4]): 55%; growth inhibition (GI) (SW480 [5]): 41%; growth inhibition (GI) (HT-29 [7]): 75%; growth inhibition (GI) [8]: 88%; growth inhibition (GI) [9]: 54%
> 100 | 28 | 72 | 86 | 49 | 40 | 36 | CCCCCCCCO[C@H]1OC(=O)[C@H]2[C@@H]1[C@@H]1CC[C@H]2O1 | – | – | – | – | – | – | – | – | 45 | 51 | –
> 100 | 57 | > 100 | > 100 | 93 | 42 | 77 | C/C=C/CO[C@H]1OC(=O)[C@H]2[C@@H]1[C@@H]1CC[C@H]2O1 | – | – | – | – | – | – | – | – | 55 | 84 | –
> 100 | > 100 | > 100 | > 100 | 94 | 19 | > 100 | CC(C)O[C@H]1OC(=O)[C@H]2[C@@H]1[C@@H]1CC[C@H]2O1 | – | – | – | – | – | – | – | – | 21 | 44 | –
– | – | – | – | – | – | – | CC1OC1CO[C@H]1OC(=O)[C@H]2[C@@H]1[C@@H]1CC[C@H]2O1 (stereo in doubt; 24) | 46 | 17 | 37 | 9 | 68 | 79 | 53 | – | – | – | growth inhibition (GI) (DU-145 [2]): 20%; growth inhibition (GI) (A2780 [4]): 58%
> 100 | 22 | 87 | 84 | 9 | 17 | 20 | CCOP(=O)(OCC)OCCCO[C@H]1OC(=O)[C@H]2[C@@H]1[C@@H]1CC[C@H]2O1 | – | – | – | – | – | – | – | – | 43 | 9 | –
> 100 | > 100 | > 100 | > 100 | > 100 | 50 | > 100 | CCCCOC1OC(=O)[C@H]2[C@@H]1[C@@H]1CC[C@H]2O1 (single isomer, unassigned) | – | – | – | – | – | – | – | – | 32 | 93 | –
> 100 | 20 | 68 | > 100 | 39 | 32 | 27 | CCCCCO[C@H]1OC(=O)[C@H]2[C@@H]1[C@@H]1CC[C@H]2O1 | – | – | – | – | – | – | – | – | 37 | 38 | –
